Measured values published in BindingDB's records for doi:10.1021/acs.jmedchem.9b00634 (2019).
*1 amine or outer side, *2 acyl side, *3 side chain or, on linkers, in order; H or OH if unused. Where a SMILES comes first, the peptide text is derived from it. The star is where a group is joined. NH(CH2)3O(βDGlc) = OC[C@H]1O[C@@H](OCCCN*)[C@H](O)[C@@H](O)[C@@H]1O; Glutaryl = O=C(CCCC(=O)[*:2])[*:1]

Key:
[1] = Binding affinity to GLUT1 in human A549 cells assessed as cytotoxicity by measuring reduction in cell viability measured after 24 hrs by CCK8 assay
[2] = Binding affinity to GLUT1 in human NCI-H460 cells assessed as cytotoxicity by measuring reduction in cell viability measured after 24 hrs by CCK8 assay
[3] = Binding affinity to GLUT1 in human L02 cells assessed as cytotoxicity by measuring reduction in cell viability measured after 24 hrs by CCK8 assay
[4] = Binding affinity to GLUT1 in human MDA-MB-231 cells assessed as cytotoxicity by measuring reduction in cell viability measured after 24 hrs by CCK8 assay
[5] = Binding affinity to GLUT1 in human NCI-H1437 cells assessed as cytotoxicity by measuring reduction in cell viability measured after 24 hrs by CCK8 assay
[6] = Binding affinity to GLUT1 in human HGC27 cells assessed as cytotoxicity by measuring reduction in cell viability measured after 24 hrs by CCK8 assay
[7] = Binding affinity to GLUT1 in human PC3 cells assessed as cytotoxicity by measuring reduction in cell viability measured after 24 hrs by CCK8 assay
[8] = biological target: T1, Solute carrier family 2, facilitated glucose transporter member 1 (Homo sapiens, UniProt P11166); assay: Binding affinity to GLUT1 in human A549 cells assessed as cytotoxicity by measuring reduction in cell viability measured after 24 hrs by CCK8 assay
T1 sequence (P11166 whole entry): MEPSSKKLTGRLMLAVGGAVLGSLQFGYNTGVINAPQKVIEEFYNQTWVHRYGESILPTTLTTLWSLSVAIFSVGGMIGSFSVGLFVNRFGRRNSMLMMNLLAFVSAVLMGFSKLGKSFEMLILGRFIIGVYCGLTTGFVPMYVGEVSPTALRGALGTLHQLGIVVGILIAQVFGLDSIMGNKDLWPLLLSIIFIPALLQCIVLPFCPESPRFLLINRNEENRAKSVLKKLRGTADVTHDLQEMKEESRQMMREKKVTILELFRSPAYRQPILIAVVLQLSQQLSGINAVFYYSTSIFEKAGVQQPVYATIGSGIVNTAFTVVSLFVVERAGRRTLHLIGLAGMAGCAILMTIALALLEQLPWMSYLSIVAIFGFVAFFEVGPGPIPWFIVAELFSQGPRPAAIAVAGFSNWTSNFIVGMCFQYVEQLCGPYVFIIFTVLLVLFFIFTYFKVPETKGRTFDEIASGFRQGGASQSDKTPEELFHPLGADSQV
In short: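 Cells (A549, H460, H1437, PC-3, HGC-27, MDA-MB-231, HEK-293T, L-02) seeded at about 2×10^3/well and grown overnight. Treated 24 h with a peptide concentration series in serum-free medium. Viability by CCK-8; IC50 taken as 50% inhibition versus untreated cells. Average of three experiments, each in triplicate.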

CC[C@H](C)[C@H](NC(=O)[C@H](Cc1ccccc1)NC(=O)[C@H](CCCNC(=N)N)NC(=O)[C@H](C)NC(=O)[C@@H](NC(=O)[C@H](CO)NC(=O)[C@H](CCCNC(=N)N)NC(=O)[C@H](CCSC)NC(=O)[C@H](C)NC(=O)[C@H](CCCNC(=N)N)NC(=O)[C@H](Cc1ccccc1)NC(=O)[C@H](Cc1c[nH]c2ccccc12)NC(=O)CNC(=O)[C@@H](N)CCCNC(=N)N)[C@@H](C)CC)C(=O)N[C@@H](C)C(=O)N[C@@H](CCCNC(=N)N)C(=O)N[C@@H](CCC(=O)O)C(=O)N[C@@H](CCCNC(=N)N)C(=O)N[C@@H](CC(C)C)C(=O)N[C@@H](CCCNC(=N)N)C(=O)N[C@@H](CCC(=O)O)C(=O)N[C@@H](Cc1cnc[nH]1)C(=O)N[C@@H](CC(C)C)C(=O)O (H-RGWFRAMRSIARFIARERLREHL-OH)
IC50 [1]: 14.3 µM | IC50 [2]: 12.9 µM | IC50 [3]: 12.6 µM | IC50 [4]: 10.5 µM | IC50 [5]: 16.5 µM | IC50 [6]: 12.5 µM | IC50 [7]: 15.6 µM

CC[C@H](C)[C@H](NC(=O)[C@H](Cc1ccccc1)NC(=O)[C@H](CCCNC(=N)N)NC(=O)[C@H](C)NC(=O)[C@@H](NC(=O)[C@H](CO)NC(=O)[C@H](CCCNC(=N)N)NC(=O)[C@H](CCSC)NC(=O)[C@H](C)NC(=O)[C@H](CCCNC(=N)N)NC(=O)[C@H](Cc1ccccc1)NC(=O)[C@H](Cc1c[nH]c2ccccc12)NC(=O)CNC(=O)[C@H](CCCNC(=N)N)NC(=O)CCCC(=O)NCCCO[C@@H]1O[C@H](CO)[C@@H](O)[C@H](O)[C@H]1O)[C@@H](C)CC)C(=O)N[C@@H](C)C(=O)N[C@@H](CCCNC(=N)N)C(=O)N[C@@H](CCC(=O)O)C(=O)N[C@@H](CCCNC(=N)N)C(=O)N[C@@H](CC(C)C)C(=O)N[C@@H](CCCNC(=N)N)C(=O)N[C@@H](CCC(=O)O)C(=O)N[C@@H](Cc1cnc[nH]1)C(=O)N[C@@H](CC(C)C)C(=O)O ({NH(CH2)3O(βDGlc)-Glutaryl}-RGWFRAMRSIARFIARERLREHL-OH)
IC50 [8]: 9.6 µM | IC50 [2]: 8.5 µM | IC50 [3]: 25.9 µM | IC50 [4]: 10.1 µM | IC50 [6]: 12.6 µM | IC50 [7]: 6.9 µM
